From ChEMBL document CHEMBL1641376, “Novel bis-, tris-, and tetrakis-tertiary amino analogs as antagonists at neuronal nicotinic receptors that mediate nicotine-evoked dopamine release” (Bioorg Med Chem Lett, 2011)

Tests used:
Format in all cases: functional, tissue-based
[1] = biological target: Neuronal acetylcholine receptor subunit alpha-6 (Rattus norvegicus) (UniProt P43143); assay: Antagonist activity at alpha6 nAChR in rat striatum assessed as inhibition of nicotine-induced [3H]dopamine release relative to nicotine
Sequence of Neuronal acetylcholine receptor subunit alpha-6 (Rattus norvegicus) (P43143 whole entry, the tested form may be a part): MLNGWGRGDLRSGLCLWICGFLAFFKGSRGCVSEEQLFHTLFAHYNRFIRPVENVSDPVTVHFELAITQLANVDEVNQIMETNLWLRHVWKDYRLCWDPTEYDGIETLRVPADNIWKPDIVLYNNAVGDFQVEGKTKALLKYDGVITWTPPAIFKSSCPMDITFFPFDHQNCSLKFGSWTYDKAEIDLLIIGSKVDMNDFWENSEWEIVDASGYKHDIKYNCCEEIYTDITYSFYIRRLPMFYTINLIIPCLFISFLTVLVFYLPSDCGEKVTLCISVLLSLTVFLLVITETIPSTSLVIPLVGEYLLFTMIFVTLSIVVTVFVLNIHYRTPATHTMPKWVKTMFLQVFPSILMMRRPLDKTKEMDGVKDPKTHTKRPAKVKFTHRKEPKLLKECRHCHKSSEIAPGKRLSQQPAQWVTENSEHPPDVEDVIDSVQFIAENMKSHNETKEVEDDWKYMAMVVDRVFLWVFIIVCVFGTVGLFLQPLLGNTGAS
Summary of the method: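 [3H]DA release from superfused rat striatal slices was evoked by 10 μM nicotine and tested across a full analogue concentration range. IC50 and Imax were derived from the concentration-response curves, with inhibition relative to the nicotine response in the absence of analogue. 4–6 independent experiments.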

[2] = biological target: Neuronal acetylcholine receptor subunit alpha-6 (Rattus norvegicus, UniProt P43143); assay: Antagonist activity at alpha6 nAChR in rat striatum assessed as inhibition of nicotine-induced [3H]dopamine release
Sequence of Neuronal acetylcholine receptor subunit alpha-6 (P43143 whole entry, the tested form may be a part): as above
Summary of the method: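 Superfused rat striatal slices preloaded with [3H]DA; release evoked by 10 μM nicotine. Screening used 100 nM analogue, with inhibition expressed as % of the nicotine response without analogue (≥3 independent experiments, each in duplicate). Compounds giving >40% inhibition had full concentration-response curves run to derive IC50 and Imax (4–6 independent experiments).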

[3] = biological target: Neuronal acetylcholine receptor subunit alpha-6 (Rattus norvegicus) (UniProt P43143); assay: Antagonist activity at alpha6 nAChR in rat striatum assessed as inhibition of nicotine-induced [3H]dopamine release at 100 nM relative to control
Summary of the method: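 Superfused rat striatal slices preloaded with [3H]DA. Nicotine-evoked [3H]DA release was elicited by 10 μM nicotine with 100 nM analogue present. Inhibition is expressed as a percentage of the nicotine response under control conditions without analogue. At least 3 independent experiments, each in duplicate.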

| Compound | Imax [1] [%] | IC50 [2] [nM] | inhibition [3] [%] |
| --- | --- | --- | --- |
| c1ccc2c[n+](CCCCCCCCCC[n+]3ccc4ccccc4c3)ccc2c1 | 95 | 70 | – |
| CC1=CCCN(CCCCCCCCCCCCN2CCC=C(C)C2)C1 | 60 | 0.95 | 50 |
| OCCCc1ccc[n+](CCCCCc2cc(CCCCC[n+]3cccc(CCCO)c3)c(CCCCC[n+]3cccc(CCCO)c3)cc2CCCCC[n+]2cccc(CCCO)c2)c1 | 63 | 3 | 41 |
| CC1=CCCN(CCCCCCCCCCN2CCC=C(C)C2)C1 | 65 | 37.4 | 36 |
| Cc1ccc[n+](CCCCCCCCCC[n+]2cccc(C)c2)c1 | 63 | 180 | – |
| C(#Cc1ccccc1C#CCCCN1CCc2ccccc2C1)CCCN1CCc2ccccc2C1 | – | – | 18 |
| OCCCC1=CCCN(CCCCCc2cc(CCCCCN3CCC=C(CCCO)C3)c(CCCCCN3CCC=C(CCCO)C3)cc2CCCCCN2CCC=C(CCCO)C2)C1 | 64 | 30 | 40 |
| C(#Cc1ccccc1C#CCCC[n+]1ccc2ccccc2c1)CCC[n+]1ccc2ccccc2c1 | 59 | 63 | – |
| c1ccc2c[n+](CCCCCc3cc(CCCCC[n+]4ccc5ccccc5c4)c(CCCCC[n+]4ccc5ccccc5c4)cc3CCCCC[n+]3ccc4ccccc4c3)ccc2c1 | 52 | 56 | – |
| CC1=CCCN(CCCC#Cc2cc(C#CCCCN3CCC=C(C)C3)cc(C#CCCCN3CCC=C(C)C3)c2)C1 | 67 | 3.22 | 83 |
| c1ccc2c(c1)CCN(CCCCCc1cc(CCCCCN3CCc4ccccc4C3)c(CCCCCN3CCc4ccccc4C3)cc1CCCCCN1CCc3ccccc3C1)C2 | 64 | 205 | 84 |
| c1ccc2c(c1)CCN(CCCCCc1cc(CCCCCN3CCc4ccccc4C3)cc(CCCCCN3CCc4ccccc4C3)c1)C2 | 58 | 0.35 | 58 |
| c1ccc2c[n+](CCCCCc3cc(CCCCC[n+]4ccc5ccccc5c4)cc(CCCCC[n+]4ccc5ccccc5c4)c3)ccc2c1 | – | – | 28 |
| Cc1ccc[n+](CCCC#Cc2cc(C#CCCC[n+]3cccc(C)c3)cc(C#CCCC[n+]3cccc(C)c3)c2)c1 | 67 | 0.2 | 40 |
| c1ccc2c[n+](CCCCCCCCCCCC[n+]3ccc4ccccc4c3)ccc2c1 | 53 | 40 | – |
| Cc1ccc[n+](CCCCCCCCCCCC[n+]2cccc(C)c2)c1 | 63 | 2 | – |
| c1ccc2c(c1)CCN(CCCCCCCCCCN1CCc3ccccc3C1)C2 | 74 | 9.91 | – |
| c1ccc2c(c1)CCN(CCCCCCCCCCCCN1CCc3ccccc3C1)C2 | 76 | 8.59 | – |
